Assay results as given in ChEMBL document CHEMBL4385631, “Small molecule inhibition of microRNA-21 expression reduces cell viability and microtumor formation” (Bioorg Med Chem, 2019).
pEC50, pIC50: −log10 of the molar value. The source made the active and inactive calls. The calls are words filed in the database; no cut-off is given here.

Experiments:
HeLa [1] = experiment: Effect on non-miRNA pathway in human HeLa cells harboring psi-check empty vector assessed as increase in luminescence at 10 uM after 48 hrs by dual luciferase assay relative to control; assay type: functional
Method in brief: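 HeLa cells transfected with psiCHECK-empty reporter (sequence not targeted by any known miRNA), then treated at 10 µM for 48 h. Dual luciferase assay; firefly signal normalized to Renilla, then to DMSO. Three independent experiments, mean ± SD; unpaired t-test.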

[2] = target: Luciferin 4-monooxygenase (Photinus pyralis) (UniProt P08659); experiment: Inhibition of recombinant firefly luciferase activity assessed as reduction in luminescence at 10 uM by Bright-glo luciferase assay
Sequence of Luciferin 4-monooxygenase (Photinus pyralis) (P08659 whole entry): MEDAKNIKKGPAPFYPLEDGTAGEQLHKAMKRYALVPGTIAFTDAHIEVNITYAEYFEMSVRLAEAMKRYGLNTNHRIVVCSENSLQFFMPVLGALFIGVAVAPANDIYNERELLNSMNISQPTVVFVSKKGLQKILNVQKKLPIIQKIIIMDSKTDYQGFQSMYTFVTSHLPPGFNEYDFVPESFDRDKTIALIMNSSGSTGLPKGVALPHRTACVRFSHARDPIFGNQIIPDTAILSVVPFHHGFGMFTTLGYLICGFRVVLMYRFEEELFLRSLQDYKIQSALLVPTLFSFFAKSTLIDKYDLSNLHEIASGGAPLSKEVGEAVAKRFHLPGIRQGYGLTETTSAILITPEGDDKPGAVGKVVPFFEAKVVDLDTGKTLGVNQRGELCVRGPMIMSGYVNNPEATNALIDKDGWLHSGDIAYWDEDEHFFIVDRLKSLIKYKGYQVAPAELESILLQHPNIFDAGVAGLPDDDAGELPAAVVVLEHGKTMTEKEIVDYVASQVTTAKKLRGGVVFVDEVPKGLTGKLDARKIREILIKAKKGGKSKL

microRNA 21 [3] = experiment: Inhibition of miR-21 RNA (unknown origin) in HeLa cells harboring luciferase gene assessed as increase in luminescence at 10 uM after 48 hrs by Bright-glo luciferase assay relative to DMSO; assay type: cell-based
Method in brief: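 HeLa-miR21-Luc stable reporter cells treated at 10 µM for 48 h. Luminescence normalized to cell viability and expressed as fold change over DMSO control. Mean ± SD of at least three independent experiments.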

[4] = target: Luciferin 4-monooxygenase (Photinus pyralis) (UniProt P08659); experiment: Inhibition of recombinant firefly luciferase activity assessed as reduction in luminescence at 10 uM by Bright-glo luciferase assay relative to control
microRNA 21 [5] = experiment: Inhibition of miR-21 RNA (unknown origin) in HeLa cells harboring luciferase gene after 48 hrs by Bright-glo luciferase assay; assay type: cell-based
Method in brief: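 HeLa-miR21-Luc stable reporter cells treated across a concentration range, then Bright-Glo assay. Luciferase signal normalized first to cell viability, then to DMSO. Three independent experiments; EC50 from nonlinear regression fit.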

microRNA 122 [6] = experiment: Inhibition of miR-122 RNA (unknown origin) in HuH7 cells harboring luciferase gene assessed as increase in luminescence at 10 uM after 48 hrs by dual luciferase assay relative to control; assay type: cell-based
Method in brief: (§1)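 Huh7-miR122 stable reporter cells treated at 10 µM for 48 h; known miR-122 inhibitor as positive control. Dual luciferase assay; Renilla signal normalized to firefly, then to DMSO. Three independent experiments, mean ± SD; unpaired t-test.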

microRNA 21 [7] = experiment: Inhibition of miR-21 RNA in human HeLa cells assessed as reduction in matured miR-21 RNA at 10 uM after 48 hrs by RT-qPCR analysis relative to control
microRNA 21 [8] = experiment: Inhibition of miR-21 RNA promoter (unknown origin) in HeLa cells expressing pGL4-miR21p assessed as decrease in miR-21 RNA promoter activity at 10 uM preincubated for 48 hrs followed by pGL4-miR21p transfection after 24 hrs by Bright-glo luciferase assay relative to DMSO; assay type: cell-based
microRNA 21 [9] = experiment: Inhibition of miR-21 RNA in human SKOV3 cells assessed as reduction in matured miR-21 RNA at 10 uM after 48 hrs by RT-qPCR analysis relative to control
microRNA 21 [10] = experiment: Inhibition of pri-miR-21 RNA in human HeLa cells assessed as decrease in pri-miR-21 RNA level at 10 uM after 48 hrs by RT-qPCR method relative to control; assay type: cell-based
Method in brief: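 HeLa cells treated at 10 µM for 48 h; primary miR-21 levels measured by RT-qPCR.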

microRNA 122 [11] = experiment: Inhibition of miR-122 RNA (unknown origin) in HuH7 cells harboring luciferase gene assessed as reduction in luminescence at 10 uM after 48 hrs by dual luciferase assay relative to control; assay type: cell-based; method in brief: as §1
HEK293 = experiment: Antiproliferative activity against human HEK293 cells cell viability after 72 hrs by XTT assay; assay type: cell-based; conditions: hek293, 72 h
Method in brief: (§2)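 Cells treated with a serial dilution of compound for 72 h; viability read by XTT assay.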

HeLa [12] = experiment: Antiproliferative activity against human HeLa cells cell viability after 72 hrs by XTT assay; assay type: functional, cell-based; method in brief: as §2
HeLa [13] = experiment: Anticlonogenic activity against human HeLa cells assessed as reduction in colony formation after 2 weeks by crystal violet staining based microscopic method; assay type: functional, cell-based; conditions: 336 h
Method in brief: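 HeLa cells suspended in low-melt agarose and exposed to a dilution series of compound for two weeks at 37 °C, then imaged.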

HeLa [14] = experiment: Induction of apoptosis in human HeLa cells assessed as increase in caspase 3/7 activity at 10 uM after 24 hrs by caspase3/7 activity assay; assay type: functional
Method in brief: (§3)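 HeLa cells treated for 24 h, then caspase-3/7 activity assay.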

microRNA 21 [15] = experiment: Inhibition of miR-21 RNA in human A549 cells assessed as reduction in matured miR-21 RNA at 10 uM after 48 hrs by RT-qPCR analysis relative to control
HeLa [16] = experiment: Induction of apoptosis in human HeLa cells assessed as increase in caspase 3/7 activity at 50 uM after 24 hrs by caspase3/7 activity assay relative to control; assay type: functional; method in brief: as §3
microRNA 21 [17] = experiment: Binding affinity to pre-miR-21 RNA (unknown origin) assessed as melting temperature by UV spectroscopic analysis (reference value: 56 degC); assay type: nucleic-acid assay

SMILES	fold change (FC) (microRNA 21 [3])	other results
O=C(O)c1cccc(-c2noc(-c3ccccc3F)n2)c1 [ATALUREN]	–	fold change (FC) (HeLa [1]): 1.5 - 1.8; inhibition [2]: 94%
COc1ccc(OCC(=O)Nc2ccc(-c3nc4cc(Cl)ccc4[nH]3)cc2)cc1	1.6	–
O=C(COc1ccccc1)Nc1ccc2cc(-c3nc4cc(Cl)ccc4o3)ccc2c1	1.3	–
O=C(COc1ccccc1)Nc1ccc(-c2nc3ccc(Cl)cc3o2)cc1	2.65	–
COc1ccc(OCC(=O)Nc2ccc(-c3nc4cc(F)ccc4o3)cc2)cc1	2.14	–
COc1ccc(OCC(=O)Nc2cccc(-c3nc4ccccc4o3)c2)cc1	4.73	–
COc1ccc(OCC(=O)Nc2ccc(-c3nc4cc(Br)ccc4o3)cc2)cc1	6.19	inhibition [4]: 38%; fold change (FC) (HeLa [1]): 1.5 - 1.8; pEC50 (microRNA 21 [5]): 5.19; inhibition (microRNA 21 [5]): Dose-dependent effect
O=C(COc1ccccc1)Nc1ccc(-c2nc3cc(Cl)ccc3o2)cc1	2.87	–
O=C(COc1ccccc1)Nc1ccc(-c2nc3ccccc3o2)cc1	1.47	–
COc1ccc(OCC(=O)Nc2ccc(-c3nc4ccccc4o3)cc2)cc1	0.27	–
O=S(=O)(c1ccc2c(c1)CCCN2)N1CCC[C@H]2CCCC[C@@H]21	–	fold change (FC) (microRNA 122 [6]): > 3.5
COc1ccc(SCC(=O)Nc2ccc(-c3nc4cc(Cl)ccc4o3)cc2)cc1	2.64	–
N#Cc1ccc(OCC(=O)Nc2ccc(-c3nc4cc(Cl)ccc4o3)cc2)cc1	2.08	–
O=C(COc1ccc(-c2ccccc2)cc1)Nc1ccc(-c2nc3cc(Cl)ccc3o2)cc1	2.64	–
O=C(COc1ccccc1I)Nc1ccc(-c2nc3ccccc3s2)cc1	1.55	–
COc1ccc(OCC(=O)Nc2ccc(-c3nc4cc(-c5ccccc5)ccc4o3)cc2)cc1	7.87	inhibition [4]: 27%; fold change (FC) (HeLa [1]): 1.5 - 1.8; pEC50 (microRNA 21 [5]): 5.46; inhibition (microRNA 21 [5]): Dose-dependent effect
COc1cccc(OCC(=O)Nc2ccc(-c3nc4cc(Cl)ccc4o3)cc2)c1	5.37	inhibition [4]: 44%; fold change (FC) (HeLa [1]): 1.5 - 1.8; pEC50 (microRNA 21 [5]): 5.33; inhibition (microRNA 21 [5]): Dose-dependent effect
O=C(COc1ccc([N+](=O)[O-])cc1)Nc1ccc(-c2nc3cc(Cl)ccc3o2)cc1	3.58	–
O=C(COc1ccc(F)cc1)Nc1ccc(-c2nc3cc(Cl)ccc3o2)cc1	2.86	–

SMILES	fold change (FC) (microRNA 21 [3])	other results
COc1ccc(OCC(=O)Nc2nc3ccc(-c4nc5cc(Cl)ccc5o4)cc3s2)cc1	0.03	–
COc1ccc(OC(=O)Nc2ccc(-c3nc4cc(Cl)ccc4o3)cc2)cc1	3.48	–
O=C(COc1ccccc1)Nc1cccc(-c2nc3ccccc3o2)c1	1.75	–
C#CCN(C(=O)COc1ccc(OC)cc1)c1ccc(-c2nc3cc(Cl)ccc3o2)cc1	1.61	–
O=C(COc1ccccc1)Nc1ccc(-c2nc3cc(Cl)ccc3[nH]2)cc1	0.41	–
O=C(COc1ccccc1)Nc1ccc(-c2nc3cc(F)ccc3o2)cc1	1.58	–
O=C(COc1ccccc1)Nc1ccc(-c2nc3ccccc3s2)cc1	1.68	–
O=C(Nc1ccc(-c2nc3cc(Cl)ccc3o2)cc1)Oc1ccccc1	3.86	–
O=C(COc1ccccc1)Nc1cccc(-c2nc3cc(Cl)ccc3o2)c1	2.14	–
COc1ccc(OCC(=O)Nc2ccc(-c3nc4ccc(Cl)cc4o3)cc2)cc1	3.32	–
COc1ccc(OCC(=O)Nc2ccc(-c3nc4ncccc4o3)cc2)cc1	2.25	–
COc1ccc(OCC(=O)N(C)c2ccc(-c3nc4cc(Cl)ccc4o3)cc2)cc1	0.88	–
COc1ccc(NCC(=O)Nc2ccc(-c3nc4cc(Cl)ccc4o3)cc2)cc1	0.14	–
COc1ccc(OCC(=O)Nc2ccc(-c3nc4ccccc4s3)cc2)cc1	1.56	–
COc1ccc(OCC(=O)Nc2cccc(-c3nc4cc(Cl)ccc4o3)c2)cc1	3.19	–
Cc1cc(OCC(=O)Nc2ccc(-c3nc4cc(Cl)ccc4o3)cc2)ccc1C(C)C	2.23	–
O=C(COc1ccccc1I)Nc1ccc(-c2nc3ccccc3o2)cc1	1.53	–
COc1ccc(OCC(=O)Nc2ccc(-c3nc4cc(Cl)ccc4o3)cc2)cc1	4.87	inhibition (microRNA 21 [7]): 57%; inhibition (microRNA 21 [8]): 78%; inhibition (microRNA 21 [9]): 31%; inhibition (microRNA 21 [10]): 79%; fold change (FC) (microRNA 122 [11]): 0.2; Activity (HEK293): Non-Toxic; pIC50 (HeLa [12]): < 4.30; inhibition [4]: inactive; pEC50 (HeLa [13]): 5.14; Activity (HeLa [1]): inactive; Activity (HeLa [14]): 50%; pEC50 (microRNA 21 [5]): 5.17; inhibition (microRNA 21 [5]): Dose-dependent effect; inhibition (microRNA 21 [15]): 33%; fold change (FC) (HeLa [16]): 2; Tm (microRNA 21 [17]): 56.2 °C
